Common to all, as to type: cell-based
In assay [1] the test system is PLK-1. Put plainly: qRT-PCR splice modulation, PLK-1 exon skipping/expression in HCT116 cells. The note with it: for PLK-1 expression/splicing: HCT116, 24 h, 100-500 nM; for effect on exon 3 inclusion in PLK-1: HCT116, 4 h, ~20 times GI50. Put shortly:
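HCT116 (ATCC, mycoplasma-tested, ≤5 passages) in supplemented McCoy's 5a with 0.5% DMSO, exposed 4 h or 24 h (100, 250, 500 nM); untreated control. Total RNA isolated, 1 μg DNase I-treated, cDNA made; qPCR on 5 ng cDNA with primers for intron retention/exon skipping. Cycling: 95 °C 10 min; 40× (95 °C 30 s, 55 °C 60 s, 72 °C 60 s). 2−ΔΔCT vs GAPDH, untreated set to 1.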
(Real-time PCR tracks product formation cycle by cycle.)

For assay [2], the system named is HCT116 colorectal carcinoma cells. Put plainly: MTS cell viability / cell growth inhibition assay in HCT116 cells. The note with it: for GI50: Homo sapiens, HCT-116, 72 h; for fold loss in cell growth inhibitory activity (GI50) compared to 1 / fold less effective (GI50) compared to 17S-FD-895: HCT116 cells, 72 h; for fold loss in cell growth inhibitory activity (GI50) compared to 1: relative to FD-895 (1); for fold less effective (GI50) compared to 17S-FD-895: comparator printed as 17S-FD-895 (1a); for fold loss in activity: comparator not stated, side chain terminus modification.

Assay [3] deals with SF2. In words: qRT-PCR, SF2 RNA expression in HCT116 cells. The note with it: for down regulation of SF2 expression: HCT116, 4 h, ~20 times GI50; for SF2 expression: HCT116, 24 h, 100-500 nM.
For assay [4], the system named is HCT116 tumor cells. Put plainly: qRT-PCR splice modulation, overall profile over the gene panel in HCT116 cells. The note with it: HCT116, 24 h, 100, 250 and 500 nM.
In assay [5] the test system is SF3A1. In words: qRT-PCR splice modulation, SF3A1 intron retention in HCT116 cells. The note with it: for SF3A1 intron 6 retention: HCT116, 4 h, ~20 times GI50, relative to 1; for SF3A1 intron retention: HCT116, 24 h, 100-500 nM, compared to 1.
Assay [6] deals with DNAJB1. In words: qRT-PCR splice modulation, DNAJB1 intron retention in HCT116 cells. The following applies: for DNAJB1 intron 2 retention: HCT116, 4 h, ~20 times GI50, relative to 1; for DNAJB1 intron retention: HCT116, 24 h, 100-500 nM, compared to 1.
In assay [7] the test system is SF3B2. In words: qRT-PCR splice modulation, SF3B2 intron retention in HCT116 cells.
For assay [8], the system named is SF3A3. In words: qRT-PCR splice modulation, SF3A3 intron retention in HCT116 cells. The following applies: HCT116, 24 h, 100-500 nM, compared to 1. The essentials: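 HCT116 cells (ATCC, mycoplasma-tested, ≤5 passages), supplemented McCoy's 5a with 0.5% DMSO, treated 24 h at 100, 250 or 500 nM; untreated cells as control. Total RNA extracted, 1 μg DNase I-treated, converted to cDNA; qPCR on 5 ng cDNA using intron-retention primers, 95 °C 10 min then 40 cycles 95/55/72 °C. Levels by 2−ΔΔCT relative to GAPDH, untreated = 1.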

Assay [9] deals with AURKA. In words: qRT-PCR splice modulation, AURKA exon skipping/expression in HCT116 cells. The note with it: HCT116, 24 h, 100-500 nM.
[10] abbreviates: HCT116, 4 h, ~20 times GI50, compared to 1.
Where [11] appears, read: HCT116, 24 h, 100-500 nM, compared to 1.

By GI50 is commonly meant the concentration that inhibits growth by half. Low readings indicate more potent growth inhibition, high ones less potent growth inhibition.

Take `CC[C@H](OC)[C@@H](C)[C@H]1O[C@@H]1[C@H](O)[C@H](C)/C=C/C=C(\C)[C@H]1OC(=O)C[C@H](O)CC[C@@](C)(O)[C@@H](OC(C)=O)/C=C/[C@@H]1C` [Compound 1, FD-895]: the PLK-1 expression/splicing result in assay [1] was “weak efficacy”. For the same compound, the GI50 in assay [2] was under 10 nM. Besides, in assay [3], the “down regulation of SF2 expression” value is “highest efficacy” and the SF2 expression result was “weak efficacy”. For the same compound, in [4], the “overall splicing activity over the genes tested” value is “altered the splicing of nearly all genes tested”.

With `CC[C@H](OC)[C@@H](C)[C@H]1O[C@@H]1[C@H](O)[C@H](C)/C=C/C=C(\C)[C@H]1OC(=O)C[C@@H](O)CC[C@@](C)(O)[C@@H](OC(C)=O)/C=C/[C@@H]1C` [Compound 1a, 3S-FD-895], the “effect on exon 3 inclusion in PLK-1” value in [1] is “most potent effect”. Besides, the GI50 in [2] is under 10 nM. Further, in assay [5], the “SF3A1 intron 6 retention” value is “more effective than 1”. In addition, in assay [6], the “DNAJB1 intron 2 retention” value is listed as “highest level of intron retention”. Besides, in assay [7] (setting [10]), the SF3B2 intron retention entry was “improved efficacy”.

As to `CC[C@H](OC)[C@@H](C)[C@H]1O[C@@H]1[C@H](O)[C@H](C)/C=C/C=C(\C)[C@H]1OC(=O)C[C@H](O)CC[C@@](C)(O)[C@H](OC(C)=O)/C=C/[C@@H]1C` [Compound 1b, 7R-FD-895], in assay [1], the “effect on exon 3 inclusion in PLK-1” value was “most potent effect”. For the same compound, in [2], the “fold loss in cell growth inhibitory activity (GI50) compared to 1” value stood at 300 fold. Moreover, the “overall splicing activity over the genes tested” value in assay [4] is listed as “loss of splicing activity”.

For the compound `CC[C@H](OC)[C@@H](C)[C@H]1O[C@@H]1[C@H](O)[C@H](C)/C=C/C=C(\C)[C@@H]1OC(=O)C[C@H](O)CC[C@@](C)(O)[C@@H](OC(C)=O)/C=C/[C@H]1C` [Compound 1c, 10R,11R-FD-895], the “fold loss in cell growth inhibitory activity (GI50) compared to 1” value in [2] is given as 21,700 fold.

`CC[C@H](OC)[C@@H](C)[C@H]1O[C@@H]1[C@@H](O)[C@H](C)/C=C/C=C(\C)[C@H]1OC(=O)C[C@H](O)CC[C@@](C)(O)[C@@H](OC(C)=O)/C=C/[C@@H]1C` [Compound 1d, 17S-FD-895]: the PLK-1 expression/splicing result in [1] is given as “decreased effect”. Further, the GI50 in assay [2] is under 10 nM. In addition, in [5], the SF3A1 intron retention result is listed as “dose dependent-increase intron retention”. Besides, the SF2 expression result in assay [3] is on record as “decreased effect”. In addition, the DNAJB1 intron retention result in assay [6] was “decreased level of intron retention”. Besides, in [7] (setting [11]), the SF3B2 intron retention result was “dose dependent-increase intron retention”.

`CC[C@H](OC)[C@@H](C)[C@H]1O[C@@H]1[C@H](OC)[C@H](C)/C=C/C=C(\C)[C@H]1OC(=O)C[C@H](O)CC[C@@](C)(O)[C@@H](OC(C)=O)/C=C/[C@@H]1C` [Compound 1e, 17-methoxy-FD-895]: the “SF3A1 intron 6 retention” value in assay [5] was “more effective than 1”. Moreover, the “DNAJB1 intron 2 retention” value in assay [6] is listed as “highest level of intron retention”. Also, in assay [4], the “overall splicing activity over the genes tested” value is “comparable or slightly reduced splice modulatory activity”. Further, the SF3B2 intron retention entry in assay [7] (setting [10]) was “improved efficacy”.

Turning to `CC[C@H](OC)[C@@H](C)[C@H]1O[C@@H]1[C@@H](OC)[C@H](C)/C=C/C=C(\C)[C@H]1OC(=O)C[C@H](O)CC[C@@](C)(O)[C@@H](OC(C)=O)/C=C/[C@@H]1C` [Compound 1f, 17-methoxy-17S-FD-895], in assay [2], the “fold loss in cell growth inhibitory activity (GI50) compared to 1” value amounted to 21 fold. In assay [5], the “SF3A1 intron 6 retention” value is on record as “more effective than 1”.

For the compound `CC[C@H](OC)[C@@H](C)[C@H]1O[C@@H]1[C@@H](O)[C@H](C)/C=C/C=C(\C)[C@H]1OC(=O)C[C@@H](O)CC[C@@](C)(O)[C@@H](OC(C)=O)/C=C/[C@@H]1C` [Compound 1g, 3S,17S-FD-895], in assay [1], the PLK-1 expression/splicing entry is recorded as “reduced PLK-1 expression”. Moreover, in assay [2], the “fold less effective (GI50) compared to 17S-FD-895” value came to 52 fold and the “fold loss in cell growth inhibitory activity (GI50) compared to 1” value stood at 75 fold. Further, the SF3A1 intron retention entry in [5] is recorded as “expected loss in intron retention”. In assay [3], the “down regulation of SF2 expression” value is “highest efficacy” and the SF2 expression result is “reduced ability to inhibit SF2 expression”. Also, in assay [6], the “DNAJB1 intron 2 retention” value is “highest level of intron retention” and the DNAJB1 intron retention entry was “expected loss in intron retention”. Moreover, the SF3B2 intron retention entry in [7] (setting [10]) is on record as “improved efficacy”. In addition, in [7] (setting [11]), the SF3B2 intron retention entry is listed as “expected loss in intron retention”. For the same compound, the SF3A3 intron retention result in assay [8] is recorded as “comparable intron retention”.

With `CC[C@H](OC)[C@@H](C)[C@H]1O[C@@H]1[C@@H](O)[C@H](C)/C=C/C=C(\C)[C@H]1OC(=O)C[C@H](O)CC[C@@](C)(O)[C@H](OC(C)=O)/C=C/[C@@H]1C` [Compound 1h, 7R,17S-FD-895], the “fold less effective (GI50) compared to 17S-FD-895” value in [2] was 318 fold.

Turning to `CC[C@H](OC)[C@@H](C)[C@@H]1O[C@H]1[C@@H](O)[C@H](C)/C=C/C=C(\C)[C@H]1OC(=O)C[C@H](O)CC[C@@](C)(O)[C@@H](OC(C)=O)/C=C/[C@@H]1C` [Compound 1i, 17S,18S,19S-FD-895], the PLK-1 expression/splicing result in assay [1] is on record as “increased the RNA expression”. In addition, the “fold loss in activity” value in assay [2] came out at 100 fold. The “SF3A1 intron 6 retention” value in assay [5] is reported as “more effective than 1”. The “overall splicing activity over the genes tested” value in [4] was “drastic reduction in splicing activity”.

Consider `CC[C@@H](OC)[C@H](C)[C@H]1O[C@@H]1[C@@H](O)[C@H](C)/C=C/C=C(\C)[C@H]1OC(=O)C[C@H](O)CC[C@@](C)(O)[C@@H](OC(C)=O)/C=C/[C@@H]1C` [Compound 1j, 17S,20S,21R-FD-895], for which the “fold loss in activity” value in assay [2] amounted to 100 fold. For the same compound, the “SF3A1 intron 6 retention” value in assay [5] was “more effective than 1”. The AURKA expression result in assay [9] was “reducing the expression of AURKA at 500 nM”. Moreover, in assay [4], the “overall splicing activity over the genes tested” value is given as “splicing profile comparable to 1i”.

(Values after PMC10586521 (Journal of medicinal chemistry, 2023).)
